According to ChEMBL document CHEMBL3525979, “Combined contributions of impaired hepatic CYP2C11 and intestinal breast cancer resistance protein activities and expression to increased oral glibenclamide exposure in rats with streptozotocin-induced diabetes mellitus” (Drug Metab Dispos, 2012):

Key:
Jejunum [1] = assay: Drug absorption in streptozotocin-induced diabetes mellitus Sprague-Dawley rat jejunum at 10 ug/ml after 30 mins of in situ single-pass perfusion relative to normal rat; type: ADME, tissue-based; settings: in vivo, 0.5 h
Procedure, shortened: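 In situ single-pass jejunal perfusion in anaesthetized control and STZ-diabetic rats. The segment was preperfused with 0.9% saline at 0.2 mL/min, 37 °C, for 20 min, then perfused with K-H buffer containing GLB 10 μg/mL. Effluent was collected at 15-min intervals after a 30-min steady state. Cumulative absorption was calculated from GLB loss (HPLC); n=5.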

[2] = Terminal elimination half life in insulin treated Sprague-Dawley rat model of streptozotocin-induced diabetes mellitus at 10 mg/kg, po by HPLC method; type: ADME, organism-based; set-up: dose 10 mg/kg, route oral; settings: in vivo, read-out: beta t1/2 (converted)
Procedure, shortened: (§1)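 Rats given STZ 65 mg/kg i.p. in citrate buffer pH 4.5 (controls got buffer); diabetic if fasting glucose >11.1 mM at day 7; insulin group got protamine zinc insulin 5 U/kg s.c. twice daily for 4 weeks. On day 35, overnight-fasted rats dosed orally with 10 mg/kg in 0.5% CMC-Na; plasma by ethyl acetate extraction, HPLC fluorescence (ex 308/em 360 nm); non-compartmental analysis; n=6-7, mean ± S.D.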

[3] = AUC (0 to 60 mins) in streptozotocin-induced diabetes mellitus Sprague-Dawley rat liver microsomes at 4 uM after 60 mins; type: ADME; set-up: dose 4 uM, time < 1 hr
Procedure, shortened: (§2)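 Liver microsomes (0.5 mg/mL protein) from control, STZ-diabetic or insulin-treated diabetic rats, 0.01 M phosphate buffer pH 7.4, 4 μM GLB (methanol <1%); 5 min preincubation at 37 °C, started with NADPH regenerating system. Stopped with 1 M HCl at 0, 5, 15, 30, 45, 60 min. GLB depletion measured by HPLC-fluorescence. AUC by linear trapezoid; Clapp = initial dose/AUC0-t; t1/2 = 0.693/terminal slope. Triplicate incubations; 4-5 rats.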

[4] = Apparent oral volume of distribution in Sprague-Dawley rat model of streptozotocin-induced diabetes mellitus at 10 mg/kg, po by HPLC method; type: ADME, organism-based; set-up: dose 10 mg/kg, route oral; settings: in vivo
Procedure, shortened: (§3)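 Sprague-Dawley rats: diabetes induced by STZ 65 mg/kg i.p. in citrate buffer pH 4.5 (fasting glucose >11.1 mM at day 7). Insulin group received protamine zinc insulin 5 U/kg s.c. twice daily for 4 weeks. On day 35, overnight-fasted rats got GLB 10 mg/kg orally in 0.5% CMC-Na. Plasma GLB measured by HPLC with fluorescence detection (ex 308/em 360 nm). Non-compartmental analysis; n=6-7.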

[5] = Drug excretion in feces of Sprague-Dawley rat model of streptozotocin-induced diabetes mellitus at 10 mg/kg, po by HPLC method; type: ADME, organism-based; set-up: dose 10 mg/kg, route oral; settings: faeces, read-out: Drug excretion
Procedure, shortened: (§4)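 STZ-diabetic (65 mg/kg i.p.), insulin-treated or control rats were dosed with GLB 10 mg/kg orally on day 35 after overnight fast. Urine and feces were collected in metabolic cages at 6-h intervals to 36 h. For bile, the common bile duct was cannulated under pentobarbital and bile collected to 12 h. GLB measured by HPLC-fluorescence and expressed as % of dose.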

Liver microsome [6] = assay: Apparent hepatic clearance in streptozotocin-induced diabetes mellitus Sprague-Dawley rat liver microsomes assessed per mg protein at 4 uM after 60 mins; type: ADME; settings: 1 h; procedure, shortened: as §2
[7] = Drug excretion in feces of insulin treated Sprague-Dawley rat model of streptozotocin-induced diabetes mellitus at 10 mg/kg, po by HPLC method; type: ADME, organism-based; set-up: dose 10 mg/kg, route oral; settings: faeces, read-out: Drug excretion; procedure, shortened: as §4
[8] = Tmax in normal Sprague-Dawley rat at 10 mg/kg, po by HPLC method; type: ADME, organism-based; set-up: dose 10 mg/kg, route oral; settings: in vivo; procedure, shortened: as §1
[9] = Drug excretion in bile of Sprague-Dawley rat model of streptozotocin-induced diabetes mellitus at 10 mg/kg, po by HPLC method; type: ADME, organism-based; set-up: dose 10 mg/kg, route oral; settings: read-out: Drug excretion; procedure, shortened: as §4
[10] = Mean residence time in insulin treated Sprague-Dawley rat model of streptozotocin-induced diabetes mellitus at 10 mg/kg, po by HPLC method; type: ADME, organism-based; set-up: dose 10 mg/kg, route oral; settings: in vivo; procedure, shortened: as §3
[11] = Mean residence time in Sprague-Dawley rat model of streptozotocin-induced diabetes mellitus at 10 mg/kg, po by HPLC method; type: ADME, organism-based; set-up: dose 10 mg/kg, route oral; settings: in vivo; procedure, shortened: as §3
Jejunum [12] = assay: Drug absorption in normal Sprague-Dawley rat jejunum assessed as 200 uM BCRP inhibitor novobiocin-mediated increase in apparent effective permeability at 10 ug/ml measured at 90 mins of perfusion; type: ADME, tissue-based; set-up: scale not given: the % may be the effect or the level left; settings: 1.5 h
Procedure, shortened: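 Normal rats underwent in situ single-pass jejunal perfusion: saline preperfusion at 0.2 mL/min, 37 °C, for 20 min, then K-H buffer with GLB 10 μg/mL with or without novobiocin 50 or 200 μM. Effluent was collected every 15 min. Peff (cm/min) was calculated from GLB loss and the absorptive area of the segment; n=5.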

[13] = AUC (0 to t) in insulin treated Sprague-Dawley rat model of streptozotocin-induced diabetes mellitus at 10 mg/kg, po by HPLC method; type: ADME, organism-based; set-up: dose 10 mg/kg, route oral; settings: in vivo; procedure, shortened: as §3
[14] = Drug excretion in urine of insulin treated Sprague-Dawley rat model of streptozotocin-induced diabetes mellitus at 10 mg/kg, po by HPLC method; type: ADME, organism-based; set-up: dose 10 mg/kg, route oral; settings: read-out: Drug excretion; procedure, shortened: as §4
Liver microsome [15] = assay: Apparent hepatic clearance in insulin treated streptozotocin-induced diabetes mellitus Sprague-Dawley rat liver microsomes assessed per mg protein at 4 uM after 60 mins; type: ADME; settings: 1 h; procedure, shortened: as §2
[16] = Drug excretion in normal Sprague-Dawley rat bile at 10 mg/kg, po by HPLC method; type: ADME, organism-based; set-up: dose 10 mg/kg, route oral; settings: read-out: Drug excretion; procedure, shortened: as §4
[17] = Apparent oral volume of distribution in normal Sprague-Dawley rat at 10 mg/kg, po by HPLC method; type: ADME, organism-based; set-up: dose 10 mg/kg, route oral; settings: in vivo; procedure, shortened: as §3
[18] = AUC (0 to infinity) in Sprague-Dawley rat model of streptozotocin-induced diabetes mellitus at 10 mg/kg, po by HPLC method; type: ADME, organism-based; set-up: time infinity, dose 10 mg/kg, route oral; settings: in vivo; procedure, shortened: as §3
[19] = Half life in normal Sprague-Dawley rat liver microsomes at 4 uM after 60 mins; type: ADME; procedure, shortened: as §2
[20] = AUC (0 to t) in normal Sprague-Dawley rat at 10 mg/kg, po by HPLC method; type: ADME, organism-based; set-up: dose 10 mg/kg, route oral; settings: plasma; procedure, shortened: as §3
[21] = Half life in streptozotocin-induced diabetes mellitus Sprague-Dawley rat liver microsomes at 4 uM after 60 mins; type: ADME; procedure, shortened: as §2
[22] = Terminal elimination half life in normal Sprague-Dawley rat at 10 mg/kg, po by HPLC method; type: ADME, organism-based; set-up: dose 10 mg/kg, route oral; settings: in vivo, read-out: beta t1/2 (converted); procedure, shortened: as §1
[23] = Drug excretion in normal Sprague-Dawley rat urine at 10 mg/kg, po by HPLC method; type: ADME, organism-based; set-up: dose 10 mg/kg, route oral; settings: read-out: Drug excretion; procedure, shortened: as §4
Liver microsome [24] = assay: Apparent hepatic clearance in normal Sprague-Dawley rat liver microsomes assessed per mg protein at 4 uM after 60 mins; type: ADME; settings: 1 h; procedure, shortened: as §2
Liver microsome [25] = assay: Drug metabolism in normal Sprague-Dawley rat liver microsomes assessed as compound level at 4 uM after 60 mins (reference value: 2.06 +/- 0.12 ug/ml); type: ADME; settings: 1 h

Compound: COc1ccc(Cl)cc1C(=O)NCCc1ccc(S(=O)(=O)NC(=O)NC2CCCCC2)cc1 [GLYBURIDE]
- Drug absorption (Jejunum [1]): 35%
- half-life [2]: 8.18 h
- AUC(0-t) at 1 h, 4 µM [3]: 916 ng·h/mL
- Vd/F [4]: 6.36 L/kg
- dose excreted [5]: 40%
- CLH(app) (Liver microsome [6]): 52 µL/min/mg
- dose excreted [7]: 50%
- Tmax [8]: 1.5 h
- dose excreted [9]: 0.097%
- MRT [10]: 8.15 h
- MRT [11]: 9.28 h
- Activity (Jejunum [12]): 32%
- AUC(0-t) [13]: 2380 ng·h/mL
- dose excreted [14]: 0.019%
- CLH(app) (Liver microsome [15]): 176 µL/min/mg
- dose excreted [16]: 0.01%
- Vd/F [17]: 25.7 L/kg
- AUC(0-inf) [18]: 15200 ng·h/mL
- half-life at 4 µM [19]: 0.207 h
- AUC(0-t) [20]: 2350 ng·h/mL
- half-life at 4 µM [21]: 0.526 h
- half-life [22]: 4.55 h
- dose excreted [23]: 0.0042%
- CLH(app) (Liver microsome [24]): 205 µL/min/mg
- Drug uptake (Liver microsome [25]): 0.07 µg/mL
